The values below come from ChEMBL document CHEMBL3576784, “Azolylthioacetamide: A Highly Promising Scaffold for the Development of Metallo-β-lactamase Inhibitors” (ACS Med Chem Lett, 2015).

Substrate in this data set: C[C@@H](O)[C@H]1C(=O)N2C(C(=O)O)=C(SCCNC=N)C[C@H]12
The data set is described as follows: Activity of Aeromonas veronii metallo-beta-lactamase ImiS. Put shortly:
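Purified enzyme; initial rates of imipenem hydrolysis followed by UV spectrophotometry (262 or 300 nm) in 50 mM Tris pH 7.0, 25 °C. Substrate 24–140 μM, inhibitor 0–10 μM. Rates in triplicate and averaged. Inhibition mode from Lineweaver–Burk plots. Ki from fits of initial velocity vs substrate concentration at each inhibitor level.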

B1: Beta-lactamase (Aeromonas veronii), O31272 (protein)
chain: MMKGWIKCGLAGAVVLMASFWGGSVRAAGMSLTQQVSGPVYVVEDNYYVQENSMVYFGAKGVTVVGATWTPDTARELHKLIKRVSRKPVLEVINTNYHTDRAGGNAYWKSIGAKVISTRQTRDLMKSDWAEIVAFTRKGLPEYPDLPLVLPNVVHEGDFTLQEGKLRAFYLGPAHSPDGIFVYFPDQQVLYGNCILKEKLGNLSFADVKAYPQTLERLKAMKLPIKTVVGGHDSPLHGPELIDHYEALIKAASQS
One may read the Km as the substrate concentration at which the rate is half of its maximum. As a reminder, the kcat is the maximal rate divided by the concentration of active sites. B1: the Michaelis-Menten constant (Km) came to 99 µM and the kcat came out at 255 s⁻¹.
